Reference: article PMC7058367 (Biochemical pharmacology, 2018)
Where two headings read alike, the source gives them in different places.

How the values were obtained:
[1] = target: GluN1^ΔCTD/GluN2D receptors (Rattus norvegicus, UniProt P35439+Q62645); type: cell-based
In short: (§1)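 Xenopus laevis oocytes were injected with GluN1a and GluN2 RNA at a 1:3 molar ratio. The CTD was removed by a stop codon at GluN1 838K or GluN2C 855K, and 10-20-fold more RNA than wild type was injected. Oocytes were kept in ND-96 at 17 °C for 1-5 days. TEVC was run at -60 mV in Ba2+ buffer (pH 7.4). […] Full-length receptors were run alternately on the same day and oocyte batch. Values are mean ± s.e.m.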

[2] = target: GluN1/GluN2D^ΔCTD receptors (Rattus norvegicus, UniProt P35439+Q62645); type: cell-based
[3] = target: GluN1/GluN2A^ΔCTD receptors (Rattus norvegicus, UniProt P35439+Q00959); type: cell-based
In short: (§2)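 Xenopus laevis oocytes were injected with GluN1a:GluN2 RNA at a 1:3 molar ratio (15-30 ng total; 10-20-fold more for CTD-deleted subunits) and kept in ND-96 at 17 °C for 1-5 days. TEVC was run at -60 mV in 116 mM NaCl, 2 mM KCl, 0.3 mM BaCl2, 5 mM HEPES, pH 7.4. […] Full-length controls came from the same batch and day; mean ± s.e.m.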

[4] = target: GluN1/GluN2C^ΔCTD receptors (Rattus norvegicus, UniProt P35439+Q00961); test: Two-electrode voltage clamp of GluN2C CTD-deleted receptors; type: cell-based
In short: as §1

GluN1/GluN2B receptors = GluN1/GluN2B receptors (Rattus norvegicus, UniProt P35439+Q00960); type: cell-based
GluN1/GluN2D receptors = GluN1/GluN2D receptors (Rattus norvegicus, UniProt P35439+Q62645); type: cell-based
In short: (§3)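 Oocytes expressed wild-type GluN1a/GluN2 receptors from 15-30 ng RNA (1:3 molar) and were held in ND-96 at 17 °C for 1-5 days. For Ca2+ chelation, 5 mM EGTA (50 nL) was injected 1-2 h before recording, with uninjected and water-injected oocytes as controls. TEVC was run at -60 mV in 116 mM NaCl, 2 mM KCl, 0.3 mM BaCl2, 5 mM HEPES (pH 7.4). […] Values are mean ± s.e.m.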

[5] = target: GluN1/GluN2B^ΔCTD receptors (Rattus norvegicus, UniProt P35439+Q00960); type: cell-based; conditions: for % potentiation of agonist-evoked current: 10 µM L-glutamate/10 µM glycine (Fig. 2B, 4B)
[6] = target: GluN1^ΔCTD/GluN2B receptors (Rattus norvegicus, UniProt P35439+Q00960); type: cell-based; conditions: 100 µM compound; 10 µM L-glutamate/10 µM glycine (Fig. 2C)
In short: as §2

[7] = test system: GluN1 CTD in neurons expressing GluN1-GFP, GluN2A and GluN1-mCherry; test: CTD-FRET; type: cell-based, rat; conditions: 75 µM compound, absence of agonists, imaged 10 min after application (Fig. 8)
In short: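 Rat primary hippocampal neurons were transfected at DIV 7-10 with ~2 µg total DNA (GluN1-GFP, GluN2A, GluN1-mCherry) by lipofection and imaged at 16-18 DIV in 0.87x HBSS, 5 mM HEPES, 1 mM glucose, 2.5 mM MgCl2, 0.5 mM CaCl2. Baseline and 10 min post-compound two-photon FLIM images were taken, each neuron imaged twice, compounds interleaved. Lifetimes were fit single-exponential and analysed blind; two preparations pooled.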

[8] = target: GluN1^ΔCTD/GluN2A receptors (Rattus norvegicus, UniProt P35439+Q00959); type: cell-based; conditions: for effect of GluN1 CTD-deletion on modulator activity at GluN2A receptors: vs GluN1^WT/GluN2A, GNE-8324 30 µM, PAS 100 µM, DQP-1105 50 µM, TCN-201 10 µM (Fig. 4E, 5G-I)
In short: as §2

[9] = target: GluN1^ΔCTD/GluN2C receptors (Rattus norvegicus, UniProt P35439+Q00961); type: cell-based; conditions: 100 µM compound; 10 µM L-glutamate/10 µM glycine (Fig. 2C)
In short: as §2

GluN1/GluN2A receptors = GluN1/GluN2A receptors (Rattus norvegicus, UniProt P35439+Q00959); type: cell-based
In short: as §2

GluN1/GluN2C receptors = GluN1/GluN2C receptors (Rattus norvegicus, UniProt P35439+Q00961); type: cell-based
In short: as §3

[10] = 100 µM compound, 10 µM L-glutamate/10 µM glycine (Fig. 2C)
[11] = 100 µM compound, 10 µM L-glutamate/10 µM glycine (Fig. 2B, 5A)
[12] = 10 µM FSK and 1 mM IBMX for 10 minutes, 50 µM UBP684, 100 µM PS (Fig. 7B, C)
[13] = 100 µM compound, control cells for U73122 experiment (Fig. 6J)
[14] = 10 µM compound, 10 µM L-glutamate/10 µM glycine (Fig. 4D)
[15] = 10 µM compound, 10 µM L-glutamate/10 µM glycine (Fig. 5C)
[16] = 30 µM compound, 10 µM L-glutamate/10 µM glycine (Fig. 4A, 5B)
[17] = 10 µM compound, 10 µM L-glutamate/10 µM glycine (Fig. 5D-F)
[18] = 10 µM compound, 10 µM L-glutamate/10 µM glycine, GluN2A^WT (Fig. 5D-F)
[19] = 30 µM compound, vs WT (Fig. 5B)

Sequence of GluN1/GluN2C receptors (Q00961 20-1237, other chains not shown): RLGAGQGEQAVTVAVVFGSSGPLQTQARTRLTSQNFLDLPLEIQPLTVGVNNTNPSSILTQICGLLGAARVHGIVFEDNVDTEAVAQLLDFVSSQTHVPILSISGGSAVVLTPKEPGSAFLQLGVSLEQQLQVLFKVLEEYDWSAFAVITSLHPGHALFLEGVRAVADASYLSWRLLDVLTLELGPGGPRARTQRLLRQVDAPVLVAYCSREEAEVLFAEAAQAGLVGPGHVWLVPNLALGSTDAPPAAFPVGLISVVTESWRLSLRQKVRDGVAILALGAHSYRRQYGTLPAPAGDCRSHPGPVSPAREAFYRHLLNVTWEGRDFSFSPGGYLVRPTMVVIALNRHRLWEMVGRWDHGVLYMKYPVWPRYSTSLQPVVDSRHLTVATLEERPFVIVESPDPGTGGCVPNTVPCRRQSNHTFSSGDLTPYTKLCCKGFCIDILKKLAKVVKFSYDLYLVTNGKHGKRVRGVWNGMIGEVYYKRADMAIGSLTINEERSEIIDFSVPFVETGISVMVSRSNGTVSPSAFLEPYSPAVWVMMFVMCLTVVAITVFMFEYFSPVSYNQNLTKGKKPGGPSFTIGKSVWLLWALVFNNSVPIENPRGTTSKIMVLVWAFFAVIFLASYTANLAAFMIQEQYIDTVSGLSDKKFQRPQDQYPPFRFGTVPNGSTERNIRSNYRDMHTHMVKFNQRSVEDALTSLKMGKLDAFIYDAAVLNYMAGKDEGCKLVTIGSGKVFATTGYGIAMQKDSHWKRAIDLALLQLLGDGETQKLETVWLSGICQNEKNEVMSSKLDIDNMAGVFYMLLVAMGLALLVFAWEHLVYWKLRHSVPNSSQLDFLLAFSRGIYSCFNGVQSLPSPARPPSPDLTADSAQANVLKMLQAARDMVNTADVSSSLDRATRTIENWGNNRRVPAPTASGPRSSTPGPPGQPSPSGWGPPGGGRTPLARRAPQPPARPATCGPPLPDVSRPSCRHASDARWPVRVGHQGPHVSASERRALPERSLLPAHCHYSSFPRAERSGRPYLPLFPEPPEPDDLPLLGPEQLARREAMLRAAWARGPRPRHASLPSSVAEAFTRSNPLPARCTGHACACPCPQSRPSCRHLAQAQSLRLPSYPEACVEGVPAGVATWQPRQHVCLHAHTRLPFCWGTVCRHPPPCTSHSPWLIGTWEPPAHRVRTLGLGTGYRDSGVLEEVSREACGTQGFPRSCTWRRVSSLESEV
Sequence of GluN1/GluN2D receptors (Q62645 28-1323, other chains not shown): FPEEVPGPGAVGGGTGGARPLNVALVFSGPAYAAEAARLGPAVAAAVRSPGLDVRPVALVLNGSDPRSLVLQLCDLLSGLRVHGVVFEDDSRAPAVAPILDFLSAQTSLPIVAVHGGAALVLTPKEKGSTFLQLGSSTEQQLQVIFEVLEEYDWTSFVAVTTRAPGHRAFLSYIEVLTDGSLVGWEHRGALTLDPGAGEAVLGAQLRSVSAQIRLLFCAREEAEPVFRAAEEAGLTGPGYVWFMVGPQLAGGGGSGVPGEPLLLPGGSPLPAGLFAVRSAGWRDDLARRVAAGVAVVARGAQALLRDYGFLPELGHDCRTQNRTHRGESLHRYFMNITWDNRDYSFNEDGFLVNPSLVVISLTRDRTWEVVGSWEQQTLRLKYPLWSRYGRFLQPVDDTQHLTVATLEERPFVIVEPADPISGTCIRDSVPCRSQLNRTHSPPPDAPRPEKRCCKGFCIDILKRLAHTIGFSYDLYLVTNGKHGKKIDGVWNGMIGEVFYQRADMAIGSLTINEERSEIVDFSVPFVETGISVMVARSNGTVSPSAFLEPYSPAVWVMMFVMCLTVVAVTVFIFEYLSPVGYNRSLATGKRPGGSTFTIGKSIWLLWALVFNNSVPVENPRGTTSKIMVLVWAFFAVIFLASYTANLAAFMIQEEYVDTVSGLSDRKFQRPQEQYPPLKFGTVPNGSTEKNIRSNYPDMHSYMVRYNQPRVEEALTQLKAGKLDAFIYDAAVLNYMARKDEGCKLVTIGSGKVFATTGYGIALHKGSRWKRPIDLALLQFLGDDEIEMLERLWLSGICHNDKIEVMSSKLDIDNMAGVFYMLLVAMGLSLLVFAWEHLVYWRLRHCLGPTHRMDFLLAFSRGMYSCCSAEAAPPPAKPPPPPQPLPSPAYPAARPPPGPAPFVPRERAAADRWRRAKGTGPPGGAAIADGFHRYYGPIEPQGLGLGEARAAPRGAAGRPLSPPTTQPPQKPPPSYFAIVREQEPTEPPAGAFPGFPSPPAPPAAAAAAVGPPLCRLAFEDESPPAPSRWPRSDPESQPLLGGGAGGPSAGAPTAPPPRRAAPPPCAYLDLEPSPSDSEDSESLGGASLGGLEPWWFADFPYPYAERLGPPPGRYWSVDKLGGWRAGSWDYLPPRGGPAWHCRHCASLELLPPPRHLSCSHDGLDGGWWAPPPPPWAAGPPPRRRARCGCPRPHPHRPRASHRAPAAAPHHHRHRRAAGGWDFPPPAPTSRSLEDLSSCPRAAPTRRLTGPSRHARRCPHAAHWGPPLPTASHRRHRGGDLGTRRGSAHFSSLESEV
Sequence of GluN1/GluN2D^ΔCTD receptors (Q62645 28-869 limits assumed, stated change not applied, other chains not shown): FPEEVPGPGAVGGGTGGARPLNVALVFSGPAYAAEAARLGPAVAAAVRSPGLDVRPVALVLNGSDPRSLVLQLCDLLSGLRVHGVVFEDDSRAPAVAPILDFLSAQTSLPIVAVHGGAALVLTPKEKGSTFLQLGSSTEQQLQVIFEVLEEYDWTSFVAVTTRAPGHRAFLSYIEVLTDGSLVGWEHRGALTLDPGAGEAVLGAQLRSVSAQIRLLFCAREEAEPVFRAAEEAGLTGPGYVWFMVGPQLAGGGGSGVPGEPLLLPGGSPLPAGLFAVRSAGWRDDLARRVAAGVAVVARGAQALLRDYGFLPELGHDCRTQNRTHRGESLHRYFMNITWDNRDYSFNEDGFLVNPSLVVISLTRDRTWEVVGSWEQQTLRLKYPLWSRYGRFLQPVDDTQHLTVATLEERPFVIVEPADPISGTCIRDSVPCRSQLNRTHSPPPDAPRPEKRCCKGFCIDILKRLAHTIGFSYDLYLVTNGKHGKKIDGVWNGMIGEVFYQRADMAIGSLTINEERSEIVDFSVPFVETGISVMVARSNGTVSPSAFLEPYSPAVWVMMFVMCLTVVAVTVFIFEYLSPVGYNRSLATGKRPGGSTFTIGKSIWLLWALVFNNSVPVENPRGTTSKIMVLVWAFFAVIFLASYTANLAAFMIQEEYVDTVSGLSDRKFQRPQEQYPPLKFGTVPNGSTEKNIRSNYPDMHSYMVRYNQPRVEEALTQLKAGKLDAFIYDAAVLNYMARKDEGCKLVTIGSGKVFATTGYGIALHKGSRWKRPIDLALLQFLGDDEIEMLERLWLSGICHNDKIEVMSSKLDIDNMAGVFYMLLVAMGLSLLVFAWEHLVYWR
Sequence of GluN1/GluN2C^ΔCTD receptors (Q00961 20-842, stated change not applied, other chains not shown): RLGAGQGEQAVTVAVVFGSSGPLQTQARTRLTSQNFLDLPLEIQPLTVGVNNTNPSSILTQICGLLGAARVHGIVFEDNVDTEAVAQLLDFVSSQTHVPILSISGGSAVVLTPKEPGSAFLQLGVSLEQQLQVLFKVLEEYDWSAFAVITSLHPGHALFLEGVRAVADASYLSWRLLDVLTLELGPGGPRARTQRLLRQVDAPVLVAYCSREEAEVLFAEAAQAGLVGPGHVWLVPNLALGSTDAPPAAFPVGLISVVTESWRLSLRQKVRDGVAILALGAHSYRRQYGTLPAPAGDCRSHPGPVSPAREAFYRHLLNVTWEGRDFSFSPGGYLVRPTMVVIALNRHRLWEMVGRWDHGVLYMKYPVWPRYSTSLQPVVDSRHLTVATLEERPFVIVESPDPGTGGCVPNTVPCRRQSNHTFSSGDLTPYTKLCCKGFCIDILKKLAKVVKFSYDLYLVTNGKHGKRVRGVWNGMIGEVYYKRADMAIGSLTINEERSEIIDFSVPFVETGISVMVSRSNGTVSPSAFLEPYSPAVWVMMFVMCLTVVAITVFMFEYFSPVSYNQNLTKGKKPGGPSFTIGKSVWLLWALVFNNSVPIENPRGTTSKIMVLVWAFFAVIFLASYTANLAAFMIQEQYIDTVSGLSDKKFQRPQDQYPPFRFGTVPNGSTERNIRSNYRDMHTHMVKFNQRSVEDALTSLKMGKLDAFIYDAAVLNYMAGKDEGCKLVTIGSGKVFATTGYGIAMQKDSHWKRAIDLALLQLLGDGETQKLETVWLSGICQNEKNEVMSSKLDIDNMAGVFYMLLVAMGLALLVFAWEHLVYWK
Sequence of GluN1^ΔCTD/GluN2D receptors (Q62645 28-1323, stated change not applied, other chains not shown): as the sequence (Q62645 28-1323, other chains not shown) above
Sequence of GluN1^ΔCTD/GluN2C receptors (Q00961 20-1237, stated change not applied, other chains not shown): as the sequence (Q00961 20-1237, other chains not shown) above

5-Pregnen-3β-ol-20-onesulphate [PS]
% inhibition of agonist-evoked current [1, 10]: 45 ± 6%
IC50 ([2]; 10 µM L-glutamate/10 µM glycine (Fig. 3)): 76.7 ± 19.1%
% inhibition of agonist-evoked current [2, 11]: 49 ± 8%
effect of PKC activation by PMA on PAM activity ([3]; 2 µM PMA for 10 minutes, 50 µM UBP684, 100 µM PS (Fig. 7G, H)): significantly increased
% inhibition of agonist-evoked current [3, 11]: 23 ± 4%
modulation in dose-response experiment ([3]; all doses, the lowest being 3 µM, 10 µM L-glutamate/10 µM glycine (Fig. 3)): NAM activity at all doses
% inhibition of agonist-evoked current [4, 11]: 89 ± 2%
effect of PKC activation by PMA on PAM activity (GluN1/GluN2B receptors; 2 µM PMA for 10 minutes, 50 µM UBP684, 100 µM PS (Fig. 7E, F)): unaffected
effect of PKA activation on % potentiation (GluN1/GluN2B receptors; [12]): unchanged
% potentiation of agonist-evoked current (GluN1/GluN2B receptors; [13]): 82 ± 10%
effect of EGTA injection on modulation (GluN1/GluN2B receptors; 5 mM EGTA injected vs controls (Fig. 6F)): no significant effect
IC50 (GluN1/GluN2D receptors; 10 µM L-glutamate/10 µM glycine, WT GluN1/GluN2D (Fig. 3)): 149.8 ± 18.0%
effect of EGTA injection on potentiation/modulation (GluN1/GluN2D receptors; 5 mM EGTA injected vs controls (Fig. 6D, H)): no significant effect
% potentiation of agonist-evoked current ([5]; 100 µM compound): 74 ± 10%
% potentiation of agonist-evoked current [6]: 156 ± 25%
change of GluN1-GFP fluorescence lifetime (movement of the GluN1 CTD) [7]: did not affect
% potentiation of agonist-evoked current [8, 10]: 32 ± 4%
% inhibition of agonist-evoked current [9]: 66 ± 5%
effect of PKA activation on % potentiation (GluN1/GluN2A receptors; [12]): unchanged
% potentiation of agonist-evoked current (GluN1/GluN2A receptors; [13]): 45 ± 3%
effect of EGTA injection on modulation (GluN1/GluN2A receptors; 5 mM EGTA injected vs controls (Fig. 6E)): no significant effect
effect of EGTA injection on potentiation/modulation (GluN1/GluN2C receptors; 5 mM EGTA injected vs controls (Fig. 6C, G)): no significant effect

COc1ccc(OCC2c3cc(OC)c(OC)cc3CCN2C(=O)c2cccc(Cl)c2)cc1 (stereo not drawn) [CIQ]
effect of GluN1 CTD-deletion on PAM activity ([1]; 10 µM compound, vs wild-type GluN1/GluN2D (Fig. 4F)): significantly reduced
% potentiation of agonist-evoked current [2, 14]: 48 ± 5%
% potentiation of agonist-evoked current [4, 14]: 113 ± 13%
% potentiation of agonist-evoked current (GluN1/GluN2D receptors; 10 µM compound, 10 µM L-glutamate/10 µM glycine, GluN2D^WT (Fig. 4D)): 72 ± 11%
% potentiation of agonist-evoked current (GluN1/GluN2C receptors; 10 µM compound, 10 µM L-glutamate/10 µM glycine, GluN2C^WT (Fig. 4D)): 89 ± 8%

Cc1ccc2[nH]c(=O)c(C3=NN(C(=O)CCC(=O)O)C(c4ccc(Br)cc4)C3)c(-c3ccccc3)c2c1 (stereo not drawn) [DQP-1105]
% inhibition of agonist-evoked current [2, 15]: 97 ± 2%
% inhibition of agonist-evoked current ([3]; 50 µM compound, 10 µM L-glutamate/10 µM glycine (Fig. 5C)): 82 ± 4%
% inhibition of agonist-evoked current [4, 15]: 79 ± 4%
% inhibition of agonist-evoked current (GluN1/GluN2D receptors; 10 µM compound, 10 µM L-glutamate/10 µM glycine, GluN2D^WT (Fig. 5C)): 87 ± 1%
effect of GluN1 CTD-deletion on modulator activity at GluN2A receptors [8]: did not observe any effect
% inhibition of agonist-evoked current (GluN1/GluN2A receptors; 50 µM compound, 10 µM L-glutamate/10 µM glycine, WT (Fig. 5C)): 39 ± 3%
% inhibition of agonist-evoked current (GluN1/GluN2C receptors; 10 µM compound, 10 µM L-glutamate/10 µM glycine, WT (Fig. 5C)): 69 ± 2%

CCN(Cc1cc(=O)n2c3c(sc2n1)CCC3)c1ccc(F)cc1 [GNE-8324]
% inhibition of agonist-evoked current [3, 16]: 11 ± 2%
effect of GluN1 CTD-deletion on modulator activity at GluN2A receptors [8]: unaffected
% potentiation of agonist-evoked current (GluN1/GluN2A receptors; 30 µM compound, 10 µM L-glutamate/10 µM glycine, GluN2A^WT (Fig. 4A)): 35 ± 4%

Cc1ncc(CNC(=O)c2cnc(CNS(=O)(=O)c3ccc(F)c(Cl)c3)cn2)s1 [MPX-004]
% inhibition of agonist-evoked current [3, 17]: 29 ± 13%
% inhibition of agonist-evoked current (GluN1/GluN2A receptors; [18]): 75 ± 8%

Cc1ncc(CNC(=O)c2cnc(CNS(=O)(=O)c3ccc(F)c(F)c3)c(C)n2)s1 [MPX-007]
% inhibition of agonist-evoked current [3, 17]: 36 ± 6%
% inhibition of agonist-evoked current (GluN1/GluN2A receptors; [18]): 77 ± 9%

CC(=O)[C@H]1CC[C@H]2[C@@H]3CC[C@@H]4C[C@H](OS(=O)(=O)O)CC[C@]4(C)[C@H]3CC[C@]12C [PAS, 5β-pregnan-3α-ol-20-onesulphate]
% inhibition of agonist-evoked current [2, 11]: 85 ± 5%
% inhibition of agonist-evoked current [3, 11]: 89 ± 2%
% inhibition of agonist-evoked current [4, 11]: 93 ± 1%
% inhibition of agonist-evoked current (GluN1/GluN2B receptors; 100 µM compound, 10 µM L-glutamate/10 µM glycine, GluN2B^WT (Fig. 5A)): 67 ± 1%
% inhibition of agonist-evoked current ([5]; 100 µM compound, 10 µM L-glutamate/10 µM glycine (Fig. 5A)): 76 ± 3%
effect of GluN1 CTD-deletion on modulator activity at GluN2A receptors [8]: did not observe any effect
% inhibition of agonist-evoked current (GluN1/GluN2A receptors; 100 µM compound, 10 µM L-glutamate/10 µM glycine, GluN2A^WT (Fig. 5A)): 61 ± 3%

COC(=O)c1ccc(C2C(C(C)=O)=C(O)C(=O)N2CCc2c(C)[nH]c3ccccc23)cc1 (stereo not drawn) [PYD-106]
% potentiation of agonist-evoked current ([4]; 30 µM compound, 10 µM L-glutamate/10 µM glycine (Fig. 4C)): 21 ± 3%
% potentiation of agonist-evoked current (GluN1/GluN2C receptors; 30 µM compound, 10 µM L-glutamate/10 µM glycine, GluN2C^WT (Fig. 4C)): 64 ± 4%

NCCCNCCCCNCCCN [Spermine]
% potentiation of agonist-evoked current ([5]; 100 µM compound): 57 ± 5%

O=C(NNC(=O)c1ccc(CNS(=O)(=O)c2ccc(F)c(Cl)c2)cc1)c1ccccc1 [TCN-201]
% inhibition of agonist-evoked current [3, 17]: 53 ± 5%
effect of GluN1 CTD-deletion on modulator activity at GluN2A receptors [8]: did not observe any effect
% inhibition of agonist-evoked current (GluN1/GluN2A receptors; [18]): 82 ± 2%

O=C(O)c1cc2cc(/C=C/c3ccccc3[N+](=O)[O-])ccc2cc1O [UBP792]
% inhibition of agonist-evoked current ([2]; 30 µM compound, 10 µM L-glutamate/10 µM glycine (Fig. 5B)): 68 ± 7%
% inhibition of agonist-evoked current [3, 16]: 64 ± 6%
effect of GluN2C CTD-deletion on NAM activity [4, 19]: did not display a significant effect
% inhibition of agonist-evoked current (GluN1/GluN2D receptors; 30 µM compound, 10 µM L-glutamate/10 µM glycine, wild-type (Fig. 5B)): 86 ± 1%
effect of GluN2B CTD-deletion on NAM activity [5, 19]: did not display a significant effect
% inhibition of agonist-evoked current (GluN1/GluN2A receptors; 30 µM compound, 10 µM L-glutamate/10 µM glycine, WT (Fig. 5B)): 22 ± 8%
